In ChEMBL document CHEMBL4308847, “Discovery, Structure-Activity Relationship, and Biological Characterization of a Novel Series of 6-((1 H-Pyrazolo[4,3- b]pyridin-3-yl)amino)-benzo[ d]isothiazole-3-carboxamides as Positive Allosteric Modulators of the Metabotropic Glutamate Receptor 4 (mGlu4)” (J Med Chem, 2018):
Activity calls are given as the source filed them. No cut-off for these calls is given here.

Assays:
[1] = molecular target: T1, Metabotropic glutamate receptor 4 (Homo sapiens, UniProt Q14833); assay: (§1) Positive allosteric modulation of human mGlu4 receptor expressed in CHO cells co-expressing Gqi5 assessed as increase in glutamate-induced calcium mobilization preincubated for 142 secs followed by EC20 glutamate addition and subsequent EC80 glutamate addition after 147 secs by Fluo-4-AM dye based fluorescence assay; assay type: functional, cell-based
Procedure, shortened: (§2)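 CHO cells expressing human mGlu4 and Gqi5, plated at 30,000 cells/well and grown overnight at 37 °C, 5% CO2. Cells were loaded with 1 μM Fluo-4 AM for 45 min at 37 °C in HBSS/20 mM HEPES/2.5 mM probenecid. Compounds were run as 10-point, 1:3 dilution series. After 142 s, EC20 glutamate was added; 147 s later, EC80 glutamate. Fluorescence was normalized to the maximal glutamate response. EC50 and %Glu Max were fitted by four-parameter logistic, with maximum normalized to PHCCC.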

[2] = molecular target: T1, Metabotropic glutamate receptor 4; assay: as §1, with “measured” for “subsequent EC80 glutamate addition”, “assay relative to control” for “assay”; assay type: functional, cell-based; procedure, shortened: as §2
[3] = molecular target: T2, AhR (read out as CYP1A2 induction) (Homo sapiens, UniProt P35869); assay: Activation of AhR (unknown origin) assessed as CYP1A2 induction relative to control; assay type: ADME
T2 sequence (P35869 whole entry): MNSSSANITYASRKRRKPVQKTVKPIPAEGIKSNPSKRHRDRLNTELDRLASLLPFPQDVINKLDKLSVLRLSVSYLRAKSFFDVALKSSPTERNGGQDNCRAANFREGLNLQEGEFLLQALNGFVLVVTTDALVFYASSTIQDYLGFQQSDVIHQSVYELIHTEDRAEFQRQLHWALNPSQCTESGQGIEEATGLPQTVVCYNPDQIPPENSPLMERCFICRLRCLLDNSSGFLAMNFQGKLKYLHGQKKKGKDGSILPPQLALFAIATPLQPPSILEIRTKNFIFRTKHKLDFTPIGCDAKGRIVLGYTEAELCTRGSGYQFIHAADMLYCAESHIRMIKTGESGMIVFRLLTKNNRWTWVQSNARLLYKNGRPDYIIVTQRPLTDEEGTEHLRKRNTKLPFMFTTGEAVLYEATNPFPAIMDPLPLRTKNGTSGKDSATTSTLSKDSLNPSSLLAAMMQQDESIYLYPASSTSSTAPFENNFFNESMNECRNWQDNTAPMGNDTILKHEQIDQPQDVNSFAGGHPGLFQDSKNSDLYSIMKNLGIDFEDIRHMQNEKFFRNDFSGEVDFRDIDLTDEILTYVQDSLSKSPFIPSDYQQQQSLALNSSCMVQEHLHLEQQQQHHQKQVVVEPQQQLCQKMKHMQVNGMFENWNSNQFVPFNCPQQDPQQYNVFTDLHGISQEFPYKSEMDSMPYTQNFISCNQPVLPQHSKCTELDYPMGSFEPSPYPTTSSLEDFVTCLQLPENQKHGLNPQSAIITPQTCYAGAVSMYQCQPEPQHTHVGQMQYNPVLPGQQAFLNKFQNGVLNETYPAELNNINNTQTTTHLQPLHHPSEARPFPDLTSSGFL

[4] = Intrinsic clearance in human liver microsomes at 1 uM preincubated for 5 mins followed by NADPH addition measured up to 45 mins by LC-MS/MS analysis; assay type: ADME, Microsome; details: read-out: CLH
Procedure, shortened: (§3)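 Intrinsic and predicted hepatic clearance derived from liver microsome incubations.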

[5] = Intrinsic clearance in rat liver microsomes at 1 uM preincubated for 5 mins followed by NADPH addition measured up to 45 mins by LC-MS/MS analysis; assay type: ADME, Microsome; details: read-out: CLH; procedure, shortened: as §3
[6] = Fraction unbound in human plasma after 4 hrs by equilibrium dialysis method; assay type: ADME, cell-free
[7] = Fraction unbound in rat plasma after 4 hrs by equilibrium dialysis method; assay type: ADME, cell-free
Cytochrome P450 1A2 = molecular target: T3, Cytochrome P450 1A2 (Homo sapiens, UniProt P05177); assay: Inhibition of CYP1A2 in human liver microsomes using phenacetin as substrate preincubated for 15 mins followed by substrate addition and measured after 8 mins by LC-MS/MS analysis; assay type: ADME
T3 sequence (P05177 whole entry): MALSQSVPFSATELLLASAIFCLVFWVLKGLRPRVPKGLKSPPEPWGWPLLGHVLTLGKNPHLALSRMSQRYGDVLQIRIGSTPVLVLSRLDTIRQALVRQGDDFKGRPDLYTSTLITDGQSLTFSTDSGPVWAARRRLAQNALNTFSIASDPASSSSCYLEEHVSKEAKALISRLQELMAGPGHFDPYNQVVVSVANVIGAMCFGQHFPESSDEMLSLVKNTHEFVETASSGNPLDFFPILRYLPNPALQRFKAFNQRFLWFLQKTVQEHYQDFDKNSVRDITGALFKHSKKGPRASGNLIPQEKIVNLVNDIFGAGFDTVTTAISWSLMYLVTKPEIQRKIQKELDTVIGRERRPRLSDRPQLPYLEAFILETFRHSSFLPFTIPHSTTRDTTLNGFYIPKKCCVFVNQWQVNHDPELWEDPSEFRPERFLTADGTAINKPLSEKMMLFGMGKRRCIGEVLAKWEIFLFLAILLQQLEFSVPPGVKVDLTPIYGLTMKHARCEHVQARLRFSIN
Procedure, shortened: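 IC50 for CYP1A2 inhibition determined in human liver microsomes using specific probe substrate-metabolite pairs.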

[8] = molecular target: Metabotropic glutamate receptor 4 (Rattus norvegicus, UniProt P31423); assay: (§4) Positive allosteric modulation of rat mGlu4 receptor expressed in HEK cells co-expressing GIRK1/2 assessed as increase in glutamate-induced thallium flux preincubated for 140 secs followed by glutamate addition and measured after 2.5 mins by FluoZin-2-AM dye based fluorescence assay; assay type: cell-based
Procedure, shortened: (§5)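 HEK cells co-expressing rat mGlu4 and GIRK1/2 were loaded for 1 h at room temperature with FluoZin-2 AM (330 nM final) in HBSS/20 mM HEPES pH 7.4. Compound was incubated 140 s, then thallium buffer with or without agonist was added. Reading continued for 2.5 min at room temperature. Potency was fitted by four-parameter logistic.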

[9] = molecular target: Metabotropic glutamate receptor 4 (Rattus norvegicus) (UniProt P31423); assay: as §4, with “assay relative to control” for “assay”; assay type: cell-based; procedure, shortened: as §5
[10] = Clearance in rat administered as iv cassette dose; assay type: ADME, organism-based; details: in vivo
Procedure, shortened: (§6)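 IV cassette in male Sprague-Dawley rats (~300 g, n = 1 per experiment), cannulated in carotid artery and jugular vein and acclimated about one week. Plasma clearance, Vss, t1/2 and MRT were derived.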

[11] = Volume of distribution at steady state in rat administered as iv cassette dose; assay type: ADME, organism-based; details: in vivo, read-out: Vdss; procedure, shortened: as §6
[12] = MRT in rat administered as iv cassette dose; assay type: ADME, organism-based; details: in vivo; procedure, shortened: as §6
[13] = Half life in rat administered as iv cassette dose; assay type: ADME, organism-based; details: in vivo; procedure, shortened: as §6
[14] = Plasma concentration in rat administered as iv cassette dose; assay type: ADME, organism-based; details: in vivo
Procedure, shortened: (§7)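 Cassette dosing in male Sprague-Dawley rats (~300 g, n = 1 per experiment), with carotid artery and jugular vein catheters. Animals acclimated about one week with food and water ad libitum. Plasma (ng/mL) and brain (ng/g) levels were measured and Kp calculated.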

[15] = Drug uptake in rat brain administered as iv cassette dose; assay type: ADME, organism-based; details: in vivo; procedure, shortened: as §7
[16] = Brain to plasma partition coefficient, Kp of the compound in rat administered as iv cassette dose; assay type: ADME, organism-based; procedure, shortened: as §7
Rattus norvegicus = assay: Reversal of haloperidol-induced catalepsy in Sprague-Dawley rat assessed as decrease in latency to remove forepaws from bar at 10 mg/kg, po administered 30 mins prior to test; assay type: functional, organism-based
Procedure, shortened: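 Male Sprague-Dawley rats were randomized and given haloperidol 0.75 mg/kg i.p., then 60 min in home cage. Vehicle or compound (10 mg/kg) was given orally 30 min before catalepsy testing, N = 11–12 rats/group. Data analyzed by one-way ANOVA with Dunnett's test versus vehicle + haloperidol.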

T1 sequence (Q14833 whole entry): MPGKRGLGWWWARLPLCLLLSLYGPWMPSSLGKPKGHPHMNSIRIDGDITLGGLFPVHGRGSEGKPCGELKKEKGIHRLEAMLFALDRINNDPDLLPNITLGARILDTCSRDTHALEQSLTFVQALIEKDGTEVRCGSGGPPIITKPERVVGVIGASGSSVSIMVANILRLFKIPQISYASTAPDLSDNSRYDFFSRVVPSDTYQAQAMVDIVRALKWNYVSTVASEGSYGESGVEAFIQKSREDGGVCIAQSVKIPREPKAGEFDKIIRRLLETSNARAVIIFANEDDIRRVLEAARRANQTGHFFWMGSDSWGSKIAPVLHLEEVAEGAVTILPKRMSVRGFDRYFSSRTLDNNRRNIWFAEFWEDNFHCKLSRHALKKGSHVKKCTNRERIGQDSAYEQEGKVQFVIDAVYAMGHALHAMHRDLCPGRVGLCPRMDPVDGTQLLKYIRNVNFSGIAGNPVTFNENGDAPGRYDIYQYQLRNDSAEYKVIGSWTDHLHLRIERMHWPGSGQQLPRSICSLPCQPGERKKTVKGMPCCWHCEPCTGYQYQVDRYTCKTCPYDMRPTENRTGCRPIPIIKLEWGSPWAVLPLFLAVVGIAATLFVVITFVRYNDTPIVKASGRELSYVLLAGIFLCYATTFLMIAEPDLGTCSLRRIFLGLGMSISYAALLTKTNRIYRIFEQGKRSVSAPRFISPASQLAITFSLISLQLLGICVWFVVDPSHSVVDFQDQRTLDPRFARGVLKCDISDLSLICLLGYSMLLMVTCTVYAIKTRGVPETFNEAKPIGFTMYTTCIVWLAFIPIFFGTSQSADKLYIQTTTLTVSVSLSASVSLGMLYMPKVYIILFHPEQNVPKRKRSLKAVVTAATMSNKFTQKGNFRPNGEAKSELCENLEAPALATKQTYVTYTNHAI
Metabotropic glutamate receptor 4 (Rattus norvegicus, UniProt P31423), sequence (P31423 whole entry): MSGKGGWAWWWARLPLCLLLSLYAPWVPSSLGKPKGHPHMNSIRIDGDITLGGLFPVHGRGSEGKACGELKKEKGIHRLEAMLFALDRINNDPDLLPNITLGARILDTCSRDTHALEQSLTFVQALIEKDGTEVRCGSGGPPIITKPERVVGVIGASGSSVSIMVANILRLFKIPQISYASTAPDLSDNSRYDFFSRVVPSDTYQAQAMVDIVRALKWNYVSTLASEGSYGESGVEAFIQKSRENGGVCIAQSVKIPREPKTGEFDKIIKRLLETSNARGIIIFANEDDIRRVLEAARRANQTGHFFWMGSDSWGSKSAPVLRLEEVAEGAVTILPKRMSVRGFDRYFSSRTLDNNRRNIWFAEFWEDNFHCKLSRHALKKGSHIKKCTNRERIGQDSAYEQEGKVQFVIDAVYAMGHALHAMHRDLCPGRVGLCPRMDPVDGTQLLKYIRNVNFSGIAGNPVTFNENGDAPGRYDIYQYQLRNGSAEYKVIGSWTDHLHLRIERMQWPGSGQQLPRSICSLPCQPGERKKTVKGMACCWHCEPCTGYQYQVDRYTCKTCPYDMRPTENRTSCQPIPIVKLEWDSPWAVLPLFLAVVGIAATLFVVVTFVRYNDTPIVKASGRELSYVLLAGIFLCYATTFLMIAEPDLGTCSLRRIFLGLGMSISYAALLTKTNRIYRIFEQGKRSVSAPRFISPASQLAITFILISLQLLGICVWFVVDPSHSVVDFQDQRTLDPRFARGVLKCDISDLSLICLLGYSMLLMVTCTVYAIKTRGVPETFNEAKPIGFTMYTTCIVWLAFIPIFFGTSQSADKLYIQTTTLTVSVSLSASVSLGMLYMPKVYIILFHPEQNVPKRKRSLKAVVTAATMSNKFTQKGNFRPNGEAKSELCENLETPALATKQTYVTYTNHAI
Metabotropic glutamate receptor 4 (Rattus norvegicus), sequence (P31423 whole entry): as above

| SMILES | EC50 [1] | %max [2] | Emax [3] | CLint scaled at 1 µM [4] | CLint scaled at 1 µM [5] | fraction unbound at 4 h [6] | fraction unbound at 4 h [7] | IC50 (Cytochrome P450 1A2) | EC50 [8] | %max [9] | clearance [10] | Vd [11] | MRT [12] | half-life [13] | Cp [14] | Drug uptake [15] | Kp ([16]; brain and plasma, read-out: Kp) | Drug uptake ([15]; BLD = below limit of detection) | Kp ([16]; brain, BLD = below limit of detection) | Activity (Rattus norvegicus) |
| --- | --- | --- | --- | --- | --- | --- | --- | --- | --- | --- | --- | --- | --- | --- | --- | --- | --- | --- | --- | --- |
| c1cnc2c(Nc3ccc4c(C5CCCC5)noc4c3)n[nH]c2n1 | 514 nM | 85.5% |  | 42.3 mL/min/kg | 281 mL/min/kg | 0.013 | 0.008 | 3000 nM | 518 nM | 102% | 23.2 mL/min/kg |  |  | 45.9 min | 117 ng/mL | 145 ng/g | 1.2 |  |  |  |
| Fc1ccc(Nc2n[nH]c3cccnc23)cc1Cl |  |  |  |  |  |  |  |  |  |  |  |  |  |  |  |  |  |  |  | Active |
| O=C(c1nsc2cc(Nc3n[nH]c4cccnc34)ccc12)N1CCC(F)(F)CC1 | 52.4 nM | 71% |  | 54 mL/min/kg | 393 mL/min/kg | 0.021 | 0.029 | > 30000 nM | 139 nM | 103% |  |  |  |  | 249 ng/mL | 35.5 ng/g | 0.14 |  |  |  |
| Cc1noc2ccc(Nc3n[nH]c4ncccc34)cc12 | 227 nM | 81.9% | > 50% | 81.4 mL/min/kg | 30.1 mL/min/kg | 0.066 | 0.079 | 700 nM | 209 nM | 108% | 38 mL/min/kg | 2.5 L/kg | 60.6 min | 107 min |  |  |  |  |  |  |
| O=C(NC1CC(F)(F)C1)c1nsc2cc(Nc3n[nH]c4nccnc34)ccc12 | 26 nM | 68.1% |  | 2.6 mL/min/kg | 8.3 mL/min/kg | 0.004 | 0.007 | > 30000 nM | 82.2 nM | 86.6% |  |  |  |  | 690 ng/mL | 55.6 ng/g | 0.08 |  |  |  |
| CN(C(=O)c1nsc2cc(Nc3n[nH]c4cccnc34)ccc12)C1CC(F)(F)C1 | 68.1 nM | 76.7% |  | 298 mL/min/kg | 2940 mL/min/kg | 0.006 | < 0.001 |  |  |  |  |  |  |  | 511 ng/mL |  |  | Bld | Bld |  |

Further lines, with some results ahead:

| EC50 [1] | %max [2] | Emax [3] | CLint scaled at 1 µM [4] | CLint scaled at 1 µM [5] | fraction unbound at 4 h [6] | fraction unbound at 4 h [7] | IC50 (Cytochrome P450 1A2) | EC50 [8] | %max [9] | clearance [10] | Vd [11] | MRT [12] | half-life [13] | Cp [14] | Drug uptake [15] | Kp ([16]; brain and plasma, read-out: Kp) | Drug uptake ([15]; BLD = below limit of detection) | Kp ([16]; brain, BLD = below limit of detection) | SMILES | Activity (Rattus norvegicus) |
| --- | --- | --- | --- | --- | --- | --- | --- | --- | --- | --- | --- | --- | --- | --- | --- | --- | --- | --- | --- | --- |
| 122 nM | 74.7% | > 50% | 50.2 mL/min/kg | 110 mL/min/kg | 0.028 | 0.033 | < 100 nM | 169 nM | 114% | 30.5 mL/min/kg | 1.2 L/kg | 38 min | 34.7 min |  |  |  |  |  | Cc1noc2c(F)cc(Nc3n[nH]c4ncccc34)cc12 |  |
| 1570 nM | 80.6% | > 50% | 24.2 mL/min/kg | 33.4 mL/min/kg | 0.054 | 0.076 | < 100 nM | 123 nM | 111% | 64.6 mL/min/kg | 2 L/kg | 31.6 min | 54.8 min |  |  |  |  |  | Cc1noc2ccc(Nc3n[nH]c4cc(F)cnc34)cc12 |  |
| 137 nM | 85.4% | > 50% | 114 mL/min/kg | 3 mL/min/kg | 0.066 | 0.064 | 200 nM | 65 nM | 127% | 24.3 mL/min/kg | 0.9 L/kg | 37.2 min | 28.6 min |  |  |  |  |  | Cc1noc2ccc(Nc3n[nH]c4nccnc34)cc12 |  |
| 274 nM | 77.7% | > 50% | 31.1 mL/min/kg | 66.4 mL/min/kg | 0.029 | 0.05 | < 100 nM | 53 nM | 114% | 81.1 mL/min/kg | 3.1 L/kg | 38.4 min | 31.2 min |  |  |  |  |  | Cc1noc2c(F)cc(Nc3n[nH]c4cccnc34)cc12 |  |
